In brackets after ≈: the same amount, converted by molar mass.
Legend:
Format in all cases: functional
Escherichia coli [1] = assay: Selectivity index, ratio of MIC for against extended-spectrum beta-lactamase producing Escherichia coli isolate 106342 to MIC for extended-spectrum beta-lactamase producing Escherichia coli isolate 106342 in presence of BPL
Klebsiella pneumoniae [2] = assay: Antibacterial activity against KPC-2 producing Klebsiella pneumoniae isolate 209735 after 18 hrs by CLSI broth microdilution method; conditions: isolate 209735, 18 h
Pseudomonas aeruginosa [3] = assay: Antibacterial activity against IMP-4 producing Pseudomonas aeruginosa isolate 209321 after 18 hrs in presence of BPL by CLSI broth microdilution method; conditions: isolate 209321, 18 h
Method in brief: (§1)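 CLSI broth microdilution against clinical isolates (ESBL E. coli, KPC-2 MDR K. pneumoniae, IMP-4 MDR P. aeruginosa; five per species). Iron limitation: Mueller-Hinton broth supplemented with 16 mg/liter 2,2'-bipyridyl to complex iron and induce iron uptake systems. Read-out: MIC.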

Klebsiella pneumoniae [4] = assay: Antibacterial activity against KPC-2 producing Klebsiella pneumoniae isolate 209632 after 18 hrs in presence of BPL by CLSI broth microdilution method; conditions: isolate 209632, 18 h; method in brief: as §1
Pseudomonas aeruginosa [5] = assay: Antibacterial activity against IMP-4 producing Pseudomonas aeruginosa isolate 207272 after 18 hrs in presence of BPL by CLSI broth microdilution method; conditions: isolate 207272, 18 h; method in brief: as §1
Pseudomonas aeruginosa [6] = assay: Selectivity index, ratio of MIC for against IMP-4 producing Pseudomonas aeruginosa isolate 209471 to MIC for against IMP-4 producing Pseudomonas aeruginosa isolate 209471 in presence of BPL
Pseudomonas aeruginosa [7] = assay: Antibacterial activity against IMP-4 producing Pseudomonas aeruginosa isolate 207272 after 18 hrs by CLSI broth microdilution method; conditions: isolate 207272, 18 h
Pseudomonas aeruginosa [8] = assay: Antibacterial activity against IMP-4 producing Pseudomonas aeruginosa isolate 208247 after 18 hrs by CLSI broth microdilution method; conditions: isolate 208247, 18 h
Escherichia coli [9] = assay: Selectivity index, ratio of MIC for against extended-spectrum beta-lactamase producing Escherichia coli isolate 209285 to MIC for extended-spectrum beta-lactamase producing Escherichia coli isolate 209285 in presence of BPL
Klebsiella pneumoniae [10] = assay: Antibacterial activity against KPC-2 producing Klebsiella pneumoniae isolate 209735 after 18 hrs in presence of BPL by CLSI broth microdilution method; conditions: isolate 209735, 18 h; method in brief: as §1
Escherichia coli [11] = assay: Antibacterial activity against Escherichia coli isolate 210737 after 18 hrs in presence of BPL by CLSI broth microdilution method; conditions: isolate 210737, 18 h; method in brief: as §1
Klebsiella pneumoniae [12] = assay: Antibacterial activity against KPC-2 producing Klebsiella pneumoniae isolate 212423 after 18 hrs in presence of BPL by CLSI broth microdilution method; conditions: isolate 212423, 18 h; method in brief: as §1
Escherichia coli [13] = assay: Antibacterial activity against extended-spectrum beta-lactamase producing Escherichia coli isolate 208687 after 18 hrs by CLSI broth microdilution method; conditions: isolate 208687, 18 h
Klebsiella pneumoniae [14] = assay: Selectivity index, ratio of MIC for against KPC-2 producing Klebsiella pneumoniae isolate 209735 to MIC for against KPC-2 producing Klebsiella pneumoniae isolate 209735 in presence of BPL
Klebsiella pneumoniae [15] = assay: Selectivity index, ratio of MIC for against KPC-2 producing Klebsiella pneumoniae isolate 209632 to MIC for against KPC-2 producing Klebsiella pneumoniae isolate 209632 in presence of BPL
Escherichia coli [16] = assay: Selectivity index, ratio of MIC for against Escherichia coli isolate 210737 to MIC for Escherichia coli isolate 210737 in presence of BPL
Pseudomonas aeruginosa [17] = assay: Antibacterial activity against IMP-4 producing Pseudomonas aeruginosa isolate 209321 after 18 hrs by CLSI broth microdilution method; conditions: isolate 209321, 18 h
Klebsiella pneumoniae [18] = assay: Antibacterial activity against KPC-2 producing Klebsiella pneumoniae isolate 212423 after 18 hrs by CLSI broth microdilution method; conditions: isolate 212423, 18 h
Klebsiella pneumoniae [19] = assay: Antibacterial activity against KPC-2 producing Klebsiella pneumoniae isolate 209632 after 18 hrs by CLSI broth microdilution method; conditions: isolate 209632, 18 h
Escherichia coli [20] = assay: Antibacterial activity against extended-spectrum beta-lactamase producing Escherichia coli isolate 212648 after 18 hrs in presence of BPL by CLSI broth microdilution method; conditions: isolate 212648, 18 h; method in brief: as §1
Klebsiella pneumoniae [21] = assay: Antibacterial activity against KPC-2 producing Klebsiella pneumoniae isolate 212232 after 18 hrs by CLSI broth microdilution method; conditions: isolate 212232, 18 h
Escherichia coli [22] = assay: Antibacterial activity against extended-spectrum beta-lactamase producing Escherichia coli isolate 106342 after 18 hrs by CLSI broth microdilution method; conditions: isolate 106342, 18 h
Escherichia coli [23] = assay: Selectivity index, ratio of MIC for against extended-spectrum beta-lactamase producing Escherichia coli isolate 212648 to MIC for extended-spectrum beta-lactamase producing Escherichia coli isolate 212648 in presence of BPL
Pseudomonas aeruginosa [24] = assay: Antibacterial activity against IMP-4 producing Pseudomonas aeruginosa isolate 212886 after 18 hrs by CLSI broth microdilution method; conditions: isolate 212886, 18 h
Pseudomonas aeruginosa [25] = assay: Antibacterial activity against IMP-4 producing Pseudomonas aeruginosa isolate 212886 after 18 hrs in presence of BPL by CLSI broth microdilution method; conditions: isolate 212886, 18 h; method in brief: as §1
Pseudomonas aeruginosa [26] = assay: Selectivity index, ratio of MIC for against IMP-4 producing Pseudomonas aeruginosa isolate 207272 to MIC for against IMP-4 producing Pseudomonas aeruginosa isolate 207272 in presence of BPL
Pseudomonas aeruginosa [27] = assay: Antibacterial activity against IMP-4 producing Pseudomonas aeruginosa isolate 209471 after 18 hrs in presence of BPL by CLSI broth microdilution method; conditions: isolate 209471, 18 h; method in brief: as §1
Pseudomonas aeruginosa [28] = assay: Antibacterial activity against IMP-4 producing Pseudomonas aeruginosa isolate 208247 after 18 hrs in presence of BPL by CLSI broth microdilution method; conditions: isolate 208247, 18 h; method in brief: as §1
Klebsiella pneumoniae [29] = assay: Antibacterial activity against KPC-2 producing Klebsiella pneumoniae isolate 212232 after 18 hrs in presence of BPL by CLSI broth microdilution method; conditions: isolate 212232, 18 h; method in brief: as §1
Klebsiella pneumoniae [30] = assay: Selectivity index, ratio of MIC for against KPC-2 producing Klebsiella pneumoniae isolate 212423 to MIC for against KPC-2 producing Klebsiella pneumoniae isolate 212423 in presence of BPL
Escherichia coli [31] = assay: Selectivity index, ratio of MIC for against extended-spectrum beta-lactamase producing Escherichia coli isolate 208687 to MIC for extended-spectrum beta-lactamase producing Escherichia coli isolate 208687 in presence of BPL
Escherichia coli [32] = assay: Antibacterial activity against extended-spectrum beta-lactamase producing Escherichia coli isolate 209285 after 18 hrs by CLSI broth microdilution method; conditions: isolate 209285, 18 h
Escherichia coli [33] = assay: Antibacterial activity against extended-spectrum beta-lactamase producing Escherichia coli isolate 212648 after 18 hrs by CLSI broth microdilution method; conditions: isolate 212648, 18 h
Klebsiella pneumoniae [34] = assay: Selectivity index, ratio of MIC for against KPC-2 producing Klebsiella pneumoniae isolate 212229 to MIC for against KPC-2 producing Klebsiella pneumoniae isolate 212229 in presence of BPL
Escherichia coli [35] = assay: Antibacterial activity against Escherichia coli isolate 210737 after 18 hrs by CLSI broth microdilution method; conditions: isolate 210737, 18 h
Pseudomonas aeruginosa [36] = assay: Selectivity index, ratio of MIC for against IMP-4 producing Pseudomonas aeruginosa isolate 208247 to MIC for against IMP-4 producing Pseudomonas aeruginosa isolate 208247 in presence of BPL
Klebsiella pneumoniae [37] = assay: Antibacterial activity against KPC-2 producing Klebsiella pneumoniae isolate 212229 after 18 hrs by CLSI broth microdilution method; conditions: isolate 212229, 18 h
Klebsiella pneumoniae [38] = assay: Selectivity index, ratio of MIC for against KPC-2 producing Klebsiella pneumoniae isolate 212232 to MIC for against KPC-2 producing Klebsiella pneumoniae isolate 212232 in presence of BPL
Escherichia coli [39] = assay: Antibacterial activity against extended-spectrum beta-lactamase producing Escherichia coli isolate 209285 after 18 hrs in presence of BPL by CLSI broth microdilution method; conditions: isolate 209285, 18 h; method in brief: as §1
Escherichia coli [40] = assay: Antibacterial activity against extended-spectrum beta-lactamase producing Escherichia coli isolate 208687 after 18 hrs in presence of BPL by CLSI broth microdilution method; conditions: isolate 208687, 18 h; method in brief: as §1
Escherichia coli [41] = assay: Antibacterial activity against extended-spectrum beta-lactamase producing Escherichia coli isolate 106342 after 18 hrs in presence of BPL by CLSI broth microdilution method; conditions: isolate 106342, 18 h; method in brief: as §1
Klebsiella pneumoniae [42] = assay: Antibacterial activity against KPC-2 producing Klebsiella pneumoniae isolate 212229 after 18 hrs in presence of BPL by CLSI broth microdilution method; conditions: isolate 212229, 18 h; method in brief: as §1
Pseudomonas aeruginosa [43] = assay: Antibacterial activity against IMP-4 producing Pseudomonas aeruginosa isolate 209471 after 18 hrs by CLSI broth microdilution method; conditions: isolate 209471, 18 h

## CC(C)C(O/N=C(\C(=O)N[C@@H]1C(=O)N(S(=O)(=O)O)[C@@H]1CSc1nc2ccccc2o1)c1csc(N)n1)c1cc(=O)c(O)cn1O (stereo partly drawn)
Escherichia coli [1]
  Selectivity Index: 2
Klebsiella pneumoniae [2]
  MIC: 4 µg/mL (≈ 5.88 µM)
Pseudomonas aeruginosa [3]
  MIC: > 64 µg/mL
Klebsiella pneumoniae [4]
  MIC: 2 µg/mL
Pseudomonas aeruginosa [5]
  MIC: 64 µg/mL
Pseudomonas aeruginosa [6]
  Selectivity Index: 1
Pseudomonas aeruginosa [7]
  MIC: 64 µg/mL (≈ 94.2 µM)
Pseudomonas aeruginosa [8]
  MIC: 64 µg/mL (≈ 94.2 µM)
Escherichia coli [9]
  Selectivity Index: 2
Klebsiella pneumoniae [10]
  MIC: 2 µg/mL
Escherichia coli [11]
  MIC: 0.5 µg/mL
Klebsiella pneumoniae [12]
  MIC: 2 µg/mL
Escherichia coli [13]
  MIC: 4 µg/mL (≈ 5.88 µM)
Klebsiella pneumoniae [14]
  Selectivity Index: 2
Klebsiella pneumoniae [15]
  Selectivity Index: 1
Escherichia coli [16]
  Selectivity Index: 2
Pseudomonas aeruginosa [17]
  MIC: > 64 µg/mL
Klebsiella pneumoniae [18]
  MIC: 4 µg/mL (≈ 5.88 µM)
Klebsiella pneumoniae [19]
  MIC: 2 µg/mL (≈ 2.94 µM)
Escherichia coli [20]
  MIC: 1 µg/mL
Klebsiella pneumoniae [21]
  MIC: 4 µg/mL (≈ 5.88 µM)
Escherichia coli [22]
  MIC: 2 µg/mL (≈ 2.94 µM)
Escherichia coli [23]
  Selectivity Index: 2
Pseudomonas aeruginosa [24]
  MIC: > 64 µg/mL
Pseudomonas aeruginosa [25]
  MIC: > 64 µg/mL
Pseudomonas aeruginosa [26]
  Selectivity Index: 1
Pseudomonas aeruginosa [27]
  MIC: 64 µg/mL
Pseudomonas aeruginosa [28]
  MIC: 64 µg/mL
Klebsiella pneumoniae [29]
  MIC: 0.5 µg/mL
Klebsiella pneumoniae [30]
  Selectivity Index: 2
Escherichia coli [31]
  Selectivity Index: 4
Escherichia coli [32]
  MIC: 4 µg/mL (≈ 5.88 µM)
Escherichia coli [33]
  MIC: 2 µg/mL (≈ 2.94 µM)
Klebsiella pneumoniae [34]
  Selectivity Index: 2
Escherichia coli [35]
  MIC: 1 µg/mL (≈ 1.47 µM)
Pseudomonas aeruginosa [36]
  Selectivity Index: 1
Klebsiella pneumoniae [37]
  MIC: 2 µg/mL (≈ 2.94 µM)
Klebsiella pneumoniae [38]
  Selectivity Index: 8
Escherichia coli [39]
  MIC: 2 µg/mL
Escherichia coli [40]
  MIC: 1 µg/mL
Escherichia coli [41]
  MIC: 1 µg/mL
Klebsiella pneumoniae [42]
  MIC: 1 µg/mL
Pseudomonas aeruginosa [43]
  MIC: 64 µg/mL (≈ 94.2 µM)
